Data on 24 compounds can be found in ChEMBL document CHEMBL1148722, “Discovery and optimization of p38 inhibitors via computer-assisted drug design” (J Med Chem, 2007).

A value given as a limit tells only on which side of the number the result lay.

The subject of data set [1] is Blood. Kind of data set: Inhibition of LPS-induced TNFalpha production in human whole blood. In kind it is functional, tissue-based. An outline of the steps:
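Fresh heparinized human whole blood was preincubated 30 min at 37 °C with serially diluted compound in type AB serum. It was then stimulated with E. coli LPS 0111:B4 (50 ng/mL final) for 5 h at 37 °C. Plasma TNFα was measured by ELISA, DELFIA or electrochemiluminescence against an on-plate standard curve. EC50 came from cross-plate duplicate 11-point curves fitted to a 4-parameter logistic, as the geometric mean over ≥3 donors.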

Data set [2] relates to Mus musculus. Kind of data set: Inhibition of LPS-induced TNFalpha production in BALB/c mouse at 10 mg/kg, po. It counts as functional. An outline of the steps:
(§1)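 Female Balb/c mice (~20 g) were gavaged with compound in cremophor about 30 min before i.v. LPS (E. coli 0111:B4, 1.0 µg/mouse) plus D-gal (50 mg/kg) in pyrogen-free saline. After 1 h, blood was taken by cardiac puncture under anaesthesia. Serum TNFα was measured by ELISA in duplicate, and compound level by HPLC.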

A short description of data set [3]: Clearance in Sprague-Dawley rat at 1 mg/kg, iv. It counts as ADME, organism-based. On the set-up: dose 1 mg/kg, route intravenous. Particulars: in vivo. The procedure, abridged: (§2)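 Male Sprague-Dawley rats, fasted overnight with food returned about 4 h post-dose, three per group. One group got 1 mg/kg as a ~15 s i.v. push via femoral vein catheter at 1 mL/kg. The other got 10 mg/kg by oral gavage at 10 mL/kg. Plasma was analysed by noncompartmental pharmacokinetic methods.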

For data set [4], the system named is Mus musculus. Briefly: Inhibition of LPS-induced TNFalpha production in BALB/c mouse at 3 mg/kg, po. It counts as functional. The procedure, abridged: as §1
Data set [5] can be described thus: Cmax in Sprague-Dawley rat at 10 mg/kg, po. It counts as ADME, organism-based. Further details: dose 10 mg/kg, route oral. As to conditions: in vivo. The procedure, abridged:
as §2

Data set [6] has as its target Mitogen-activated protein kinase 9 (Homo sapiens, UniProt P45984). Kind of data set: Inhibition of JNK2.
Data set [7] concerns the target Tyrosine-protein kinase Lyn (Homo sapiens, UniProt P07948). Briefly: Inhibition of Lyn.
A short description of data set [8]: Bioavailability in Sprague-Dawley rat at 10 mg/kg, po. In kind it is ADME, organism-based. As to conditions: in vivo. An outline of the steps:
as §2

Sequence of Mitogen-activated protein kinase 9 (P45984 whole entry): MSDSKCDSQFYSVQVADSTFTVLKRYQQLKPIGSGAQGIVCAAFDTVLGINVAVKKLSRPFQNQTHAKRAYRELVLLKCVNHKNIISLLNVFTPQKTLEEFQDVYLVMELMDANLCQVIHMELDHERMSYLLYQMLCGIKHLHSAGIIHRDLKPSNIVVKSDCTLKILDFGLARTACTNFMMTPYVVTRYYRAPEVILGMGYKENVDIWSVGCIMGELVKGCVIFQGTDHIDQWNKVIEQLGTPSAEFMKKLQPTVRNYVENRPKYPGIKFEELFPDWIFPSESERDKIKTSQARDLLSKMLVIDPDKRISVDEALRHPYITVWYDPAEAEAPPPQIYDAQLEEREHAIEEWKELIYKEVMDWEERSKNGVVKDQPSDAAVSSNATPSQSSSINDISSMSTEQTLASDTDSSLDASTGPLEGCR
Sequence of Tyrosine-protein kinase Lyn (P07948 whole entry): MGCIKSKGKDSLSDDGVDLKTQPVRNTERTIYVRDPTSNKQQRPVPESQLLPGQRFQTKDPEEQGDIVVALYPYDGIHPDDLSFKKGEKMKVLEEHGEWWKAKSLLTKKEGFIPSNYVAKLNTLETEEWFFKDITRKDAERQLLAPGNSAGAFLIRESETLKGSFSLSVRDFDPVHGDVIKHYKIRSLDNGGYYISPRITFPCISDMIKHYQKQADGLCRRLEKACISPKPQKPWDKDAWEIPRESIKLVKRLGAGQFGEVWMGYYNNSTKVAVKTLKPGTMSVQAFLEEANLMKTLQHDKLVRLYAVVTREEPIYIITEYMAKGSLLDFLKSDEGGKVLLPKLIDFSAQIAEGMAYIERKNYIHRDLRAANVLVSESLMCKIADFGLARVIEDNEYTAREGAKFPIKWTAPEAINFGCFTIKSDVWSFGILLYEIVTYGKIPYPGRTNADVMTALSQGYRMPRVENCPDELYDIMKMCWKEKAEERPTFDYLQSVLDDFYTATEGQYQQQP

What is called IC50 is the midpoint of a concentration-inhibition curve. A low value points to inhibition by little substance. For the compound `COc1c(NC(=O)c2cc3ccccc3s2)cc(C(C)(C)C)cc1NS(C)(=O)=O`, in data set [1], the IC50 was > 10000 nM.
Same read-out and setting: for `COc1c(NC(=O)c2cc3cccc(NC(=O)c4ccc(N)nc4)c3s2)cc(C(C)(C)C)cc1NS(C)(=O)=O` the value was 430 nM; for `COc1c(NC(=O)c2cc3ccccc3o2)cc(C(C)(C)C)cc1NS(C)(=O)=O`, > 10000 nM.
The same measure, in the same setting: for `COc1c(NC(=O)Nc2ccc(OCCN3CCOCC3)c3ccccc23)cc(C(C)(C)C)cc1NS(C)(=O)=O` the value was 1060 nM.
As a reminder, the inhibition in vivo is the percentage by which the read-out fell short of the control. For orientation: clearance means the volume of plasma or blood freed of the substance per unit of time. Low values mean a low capacity for elimination, high ones a high capacity for elimination. A word on the Cmax: it is the maximum level reached in the sampled fluid or tissue. One may read the bioavailability as the share of a dose that reaches the circulation, judged against a reference dose that is usually intravenous. Low values mean poor availability, high ones good availability. In data set [2], `COc1c(NC(=O)c2cc3cccc(NC(=O)c4ccc(NC5CC5)nc4)c3s2)cc(C(C)(C)C)cc1NS(C)(=O)=O` registered an inhibition in vivo at 10 mg/kg of 98%. In addition, the IC50 in data set [1] is 180 nM; in data set [6] it was 16 nM; in data set [7] it was 230 nM. In data set [3], this compound gave a clearance of 4 mL/min/kg. Also, the inhibition in vivo at 3 mg/kg in data set [4] is 80%. In data set [5], the highest level (Cmax) was 2400 ng/mL. This compound also yielded a bioavailability in data set [8] of 51%.
`CNc1ccc(C(=O)Nc2cccc3cc(C(=O)Nc4cc(C(C)(C)C)cc(NS(C)(=O)=O)c4OC)n(C)c23)cn1` returned an IC50 in data set [1] of 500 nM.
On the same count and under the same terms, in the case of `COc1c(NC(=O)c2cc3cccc(NC(=O)c4ccc(NCCN5CCOCC5)nc4)c3n2C)cc(C(C)(C)C)cc1NS(C)(=O)=O` it was 250 nM; in that of `COc1c(NC(=O)c2cc3cccc(NC(=O)c4ccc(NCC5CC5)nc4)c3n2C)cc(C(C)(C)C)cc1NS(C)(=O)=O`, 150 nM; in that of `COc1c(NC(=O)c2cc3cccc(NC(=O)c4ccc(N(C)C)nc4)c3s2)cc(C(C)(C)C)cc1NS(C)(=O)=O`, 2200 nM.
Consider `Cc1ccc(-n2nc(C(C)(C)C)cc2NC(=O)Nc2ccc(OCCN3CCOCC3)c3ccccc23)cc1` [DORAMAPIMOD], for which, in data set [2], 10 mg/kg produced 60% inhibition in vivo. In data set [3], the clearance was determined as 1.7 mL/min/kg. The compound also came in with a Cmax in data set [5] of 10900 ng/mL. In data set [8], this compound gave a bioavailability of 76%.
The compound `COc1c(NC(=O)c2cc3cccc(NC(=O)c4ccc(NCC5CC5)nc4)c3s2)cc(C(C)(C)C)cc1NS(C)(=O)=O` came in with an IC50 in data set [1] of 670 nM.
In the case of `COc1c(NC(=O)c2cc3ccccc3[nH]2)cc(C(C)(C)C)cc1NS(C)(=O)=O`, the IC50 in data set [1] was > 10000 nM.
The same measure, in the same setting: for `COc1c(NC(=O)c2cc3c(NC(=O)c4cccnc4)cccc3s2)cc(C(C)(C)C)cc1NS(C)(=O)=O` the value was > 10000 nM; for `COCCNc1ccc(C(=O)Nc2cccc3cc(C(=O)Nc4cc(C(C)(C)C)cc(NS(C)(=O)=O)c4OC)n(C)c23)cn1`, 160 nM.
Compound `CNc1ccc(C(=O)Nc2cccc3cc(C(=O)Nc4cc(C(C)(C)C)cc(NS(C)(=O)=O)c4OC)sc23)cn1` gave an IC50 in data set [1] of 1100 nM.
Still for that read-out and setting: for `COc1c(NC(=O)c2cc3cccc(NC(=O)c4ccc(NCCN(C)C)nc4)c3s2)cc(C(C)(C)C)cc1NS(C)(=O)=O` the value was 650 nM.
In turn, `COc1c(NC(=O)c2cc3cccc(NC(=O)c4ccc(NC5CC5)nc4)c3n2C)cc(C(C)(C)C)cc1NS(C)(=O)=O` showed an inhibition in vivo at 10 mg/kg in data set [2] of 75%. The IC50 in data set [1] amounted to 140 nM. The same compound had a clearance in data set [3] of 5 mL/min/kg. In data set [4], this compound yielded an inhibition in vivo at 3 mg/kg of 60%. The compound also displayed a Cmax in data set [5] of 14000 ng/mL. This compound also displayed a bioavailability in data set [8] of 51%.
Turning to `COc1c(NC(=O)Nc2cccc3ccccc23)cc(C(C)(C)C)cc1NS(C)(=O)=O`, in data set [1], the half-maximal inhibitory concentration (IC50) is > 10000 nM.
Take `COc1c(NC(=O)c2cc3cccc(NC(=O)c4ccc(NCCN(C)C)nc4)c3n2C)cc(C(C)(C)C)cc1NS(C)(=O)=O`: the IC50 in data set [1] stood at 700 nM.
As for `COc1c(NC(=O)c2cc3cccc(NC(=O)c4cccnc4)c3s2)cc(C(C)(C)C)cc1NS(C)(=O)=O`, the inhibition in vivo at 10 mg/kg in data set [2] worked out at 60%. In data set [1], this compound came in with a 50% inhibitory concentration (IC50) of 1100 nM. Further, the clearance in data set [3] is 19 mL/min/kg. In addition, in data set [5], the Cmax amounted to 5200 ng/mL. The compound further displayed a bioavailability in data set [8] of 57%.
For the compound `COCCNc1ccc(C(=O)Nc2cccc3cc(C(=O)Nc4cc(C(C)(C)C)cc(NS(C)(=O)=O)c4OC)sc23)cn1`, the IC50 in data set [1] stood at 130 nM. This lies in the sub-micromolar range.
Regarding `COc1c(NC(=O)c2cc3cccc(NC(=O)c4cccnc4)c3n2C)cc(C(C)(C)C)cc1NS(C)(=O)=O`, the inhibition in vivo at 10 mg/kg in data set [2] was 60%. In data set [1], the midpoint of inhibition, the IC50, lay at 3600 nM. The same compound gave a clearance in data set [3] of 3 mL/min/kg. Also, the Cmax in data set [5] turned out to be 9000 ng/mL. In data set [8], this compound gave a bioavailability of 90%.
Consider `COc1c(NC(=O)c2cc3cccc(NC(=O)c4ccc(NCCN5CCOCC5)nc4)c3s2)cc(C(C)(C)C)cc1NS(C)(=O)=O`, for which, in data set [1], the IC50 was 550 nM. This counts as sub-micromolar.
The same measure, in the same setting: in the case of `COc1c(NC(=O)c2cc3ccccc3n2C)cc(C(C)(C)C)cc1NS(C)(=O)=O` it was > 10000 nM.
